For six compounds, Ki results are on record in ChEMBL document CHEMBL1141072, “Conformationally constrained analogues of diacylglycerol (DAG). 25. Exploration of the sn-1 and sn-2 carbonyl functionality reveals the essential role of the sn-1 carbonyl at the lipid interface in the binding of DAG-lactones to protein kinase C” (J Med Chem, 2005).

Test [1] concerns the target T1, Protein kinase C delta type (Homo sapiens, UniProt Q05655). Nature of the test: Inhibition of [3H]-PDBu binding to C1b domain of protein kinase C delta without phosphatidylserine. The method, boiled down:
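GST-tagged δC1b expressed in BL-21 (DE3) E. coli and purified on glutathione spin columns, purity checked by SDS-PAGE. Competition with [3H]PDBu run in 50 mM Tris-HCl pH 7.4, 4 mg/ml bovine IgG, 1 mM EGTA, no phosphatidylserine, 10 min at 18 °C. Bound ligand separated by PEG precipitation on ice and counted by scintillation. Nonspecific binding taken with 64 μM unlabeled PDBu. Ki derived.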

Test [2] deals with Protein kinase C alpha type (Homo sapiens, UniProt P17252). Nature of the test: Inhibition of [3H]PDBu binding to recombinant protein kinase C alpha was determined at pH 7.4, 37 degree C for 5 min. In short, it runs like this: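 PKCα displacement of [3H]PDBu in 50 mM Tris-HCl, 100 μg/ml phosphatidylserine, 4 mg/ml bovine IgG and 0.1 mM CaCl2, with a range of competitor concentrations. After incubation, chilled 7 min and 35% PEG added, then 10 min on ice and spun at 4 °C. Pellet bound radioactivity counted. Nonspecific binding measured with 64 μM unlabeled PDBu. Expressed as Ki.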

Test [3] concerns the target T1, Protein kinase C delta type. Kind of test: Inhibition of [3H]PDBu binding to C1b domain of protein kinase C delta with phosphatidylserine. In short, it runs like this:
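δC1b domain as GST fusion, expressed in BL-21 (DE3) E. coli and spin-purified. Assay buffer 50 mM Tris-HCl pH 7.4 with 100 μg/ml phosphatidylserine, 4 mg/ml bovine IgG and 1 mM EGTA, plus [3H]PDBu and varied competitor. Incubated 10 min at 18 °C, then precipitated with PEG and pellet counted. Specific binding is total minus binding with 64 μM cold PDBu. Ki reported.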

T1 sequence (Q05655 whole entry, the tested form may be a part): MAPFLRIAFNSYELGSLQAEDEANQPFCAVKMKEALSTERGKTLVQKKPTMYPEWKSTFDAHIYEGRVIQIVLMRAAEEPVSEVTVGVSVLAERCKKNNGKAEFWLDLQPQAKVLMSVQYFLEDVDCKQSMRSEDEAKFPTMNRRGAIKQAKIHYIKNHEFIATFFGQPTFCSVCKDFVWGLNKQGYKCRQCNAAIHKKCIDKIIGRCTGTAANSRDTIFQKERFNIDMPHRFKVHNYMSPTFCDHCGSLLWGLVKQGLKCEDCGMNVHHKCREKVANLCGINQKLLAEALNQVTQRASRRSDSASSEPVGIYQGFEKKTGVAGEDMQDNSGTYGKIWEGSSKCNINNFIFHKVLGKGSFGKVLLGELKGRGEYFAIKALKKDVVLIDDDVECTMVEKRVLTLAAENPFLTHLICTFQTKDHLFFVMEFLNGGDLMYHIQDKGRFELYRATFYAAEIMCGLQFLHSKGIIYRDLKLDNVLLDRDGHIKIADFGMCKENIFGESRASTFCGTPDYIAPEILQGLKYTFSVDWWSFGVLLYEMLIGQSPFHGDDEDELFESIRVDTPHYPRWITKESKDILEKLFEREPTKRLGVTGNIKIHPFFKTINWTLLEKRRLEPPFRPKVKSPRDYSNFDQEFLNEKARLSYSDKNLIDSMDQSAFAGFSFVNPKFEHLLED

A word on the Ki: it is a dissociation constant, usually derived from enzyme kinetics or from competition with a known ligand. In the case of `CC(C)CC(C/C=C1\CC(CO)(COC(=O)C(C)(C)C)OC1=O)CC(C)C` (stereo unspecified), the Ki in test [1] was determined as 0.103 µM; in test [2] it was 0.00325 µM.
Consider `CC(C)CC(C/C=C1/COC(CO)(COC(=O)C(C)(C)C)C1)CC(C)C` (stereo unspecified), for which the Ki in test [3] was found to be 0.219 µM; in test [1], 6.62 µM; in test [2], 0.622 µM.
Take `CC(C)CC(C/C=C1/CC(CO)(COCC(C)(C)C)OC1=O)CC(C)C` (stereo unspecified): the results for the Ki in test [3] and in test [2] were 2.14 µM and 5.87 µM, respectively.
`CC(C)CC(C/C=C1\CC(CO)(COCC(C)(C)C)OC1=O)CC(C)C` (stereo unspecified): the Ki in test [3] was determined as 1.89 µM; in test [1], 101 µM; in test [2], 14.3 µM.
For `CC(C)CC(C/C=C1\CC(CO)(COC(=O)C(C)(C)C)OC1=S)CC(C)C` (stereo unspecified), in that order: 0.00313 µM, 0.173 µM and 0.0237 µM.
For `CC(C)CC(C/C=C1\CC(CO)(COC(=S)C(C)(C)C)OC1=O)CC(C)C` (stereo unspecified), in that order: 0.0206 µM, 0.606 µM and 0.113 µM.
